The source of these data is publication PMC12640659 (Chemmedchem, 2025).

Assay [1] concerns S. aureus ATCC 12600. The assay can be described thus: Antibacterial resazurin assay, S. aureus. Type of assay: cell-based, Staphylococcus aureus. The following applies: for MIC: Staphylococcus aureus, ATCC12600, 6 h, read-out: MIC S. aureus; for MIC S. aureus: resazurin, 6 h, mean ± SD. An outline of the steps:
(§1)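 Twofold dilutions of test compound (100–0.78 μM) were incubated with mid-log bacteria in LB broth at 37 °C for 6 h. Precultures were grown in LB for P. aeruginosa, S. aureus and E. coli, and in TSB for A. baumannii and K. pneumoniae. Cultures were diluted 1:1000, except S. aureus at 1:500. Resazurin (0.13 mg mL−1 solution) was added for 15–30 min and fluorescence read at 560/590 nm. Assays were run in duplicate with novobiocin and nalidixic acid controls, and MIC was fitted by nonlinear regression.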

The subject of assay [2] is S. aureus ATCC 12600. The assay can be described thus: Time-kill kinetics, S. aureus. It counts as cell-based, Staphylococcus aureus. The following applies: at 1x and 4x MICs, up to 5 h. The method in brief: (§2)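 At 0.5, 1, 2, 3, 4 and 5 h, samples were pelleted, resuspended in 10 mM MgSO4 and serially diluted tenfold. Dilutions were spotted on LB agar for 16 h at 37 °C, and growth was compared visually with the untreated control.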

Assay [3] relates to HCC70 TNBC cell line. Description: Resazurin cytotoxicity assay, HCC70. It counts as cell-based. The following applies: for IC50: read-out: IC50 HCC70; for SI (HCC70): selectivity index versus nontumorigenic MCF12A. An outline of the steps: (§3)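 Cells were seeded at 5.0 × 10^3 per well and left to attach overnight at 37 °C, 9% CO2, then treated with test compound for 96 h. A […] resazurin solution was added for 2–4 h at 37 °C and fluorescence read at ex 560/em 590 nm. Assays were run in triplicate, and IC50 was obtained by nonlinear regression.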

Assay [4] has as its system MCF‐7 hormone receptor‐positive breast cancer cell line. Description: Resazurin cytotoxicity assay, MCF7. It counts as cell-based. The following applies: for IC50: read-out: IC50 MCF7; for SI (MCF7): selectivity index versus nontumorigenic MCF12A. An outline of the steps:
as §3

Assay [5] relates to K. pneumoniae ST512‐K30BO. The assay can be described thus: Antibacterial resazurin assay, drug-resistant K. pneumoniae. It counts as cell-based, Klebsiella pneumoniae. The following applies: 6 h; for MIC K. pneumoniae: resazurin, drug‐resistant ST512 strain, sixth column pair of SI-15; for MIC: Klebsiella pneumoniae, read-out: MIC K. pneumoniae. An outline of the steps:
as §1

Assay [6] relates to P. aeruginosa ATCC 27853. Description: Antibacterial resazurin assay, P. aeruginosa. It counts as cell-based, Pseudomonas aeruginosa. The following applies: for MIC P. aeruginosa: resazurin, 6 h, mean ± SD; for MIC: Pseudomonas aeruginosa, ATCC27853, 6 h, read-out: MIC P. aeruginosa. An outline of the steps: as §1
In general terms: Alamar Blue is a resazurin reagent that responds to reducing activity.

In assay [7] the test system is A. baumannii ATCC 19606. Description: Antibacterial resazurin assay, A. baumannii. The following applies: for MIC A. baumannii: resazurin, 6 h, mean ± SD; for MIC: Acinetobacter baumannii, ATCC19606, 6 h, read-out: MIC A. baumannii. It counts as cell-based, Acinetobacter baumannii. The method in brief: as §1
Assay [8] deals with MDA‐MB‐231 triple‐negative breast cancer (TNBC) cell line. Description: Resazurin cytotoxicity assay, MDA-MB-231. It counts as cell-based. The following applies: for IC50: read-out: IC50 MDA‐MB231; for SI (MDA‐MB231): selectivity index versus nontumorigenic MCF12A. An outline of the steps:
as §3

The subject of assay [9] is E. coli ATCC 10536. Description: Antibacterial resazurin assay, E. coli. It counts as cell-based, Escherichia coli. The following applies: for MIC E. coli: resazurin, 6 h, mean ± SD; for MIC: Escherichia coli, ATCC10536, 6 h, read-out: MIC E. coli. An outline of the steps:
as §1

The test system of assay [10] is E. coli ATCC 10536. Description: Time-kill kinetics, E. coli. The following applies: at 1x and 4x MICs, up to 5 h. Type of assay: cell-based, Escherichia coli. An outline of the steps: as §2
Assay [11] has as its system HeLa cells. Description: Cytotoxicity against HeLa cells. It counts as cell-based. The following applies: Homo sapiens, read-out: IC50 HeLa cell.
In assay [12] the test system is nontumorigenic breast epithelial cell line MCF12A. The assay can be described thus: Resazurin cytotoxicity assay, MCF12A. Type of assay: cell-based. The following applies: Homo sapiens, MCF-12A, 96 h, read-out: IC50 MCF12A. The method in brief:
as §3

Where [13] appears, read: resazurin, 96 h, mean ± SD (n = 3).

Converted amounts (≈) assume the structure as drawn. Where two headings read alike, the source gives them in different places.

On to `CO[C@@H]1[C@@H](OC(N)=O)[C@@H](O)[C@H](Oc2ccc3c(O)c(NC(=O)c4ccc(O)c(CC=C(C)C)c4)c(=O)oc3c2C)OC1(C)C` [Novobiocin, reference compound], for which, in assay [1], the MIC (as a rule, the lowest concentration that inhibits growth of the organism) is 0.002 ± 0.002 µM (≈ 0.00123 µg/mL). Also, the “Bactericidal endpoint, S. aureus, in words” value in assay [2] was “did not achieve bactericidal endpoints”.
For `CC(N)C(O)CCCCCCCCCCCCCCC(=O)CCCCCCCC(O)C(C)N` (stereo not shown) [Compound 2b, rhizochalinin], the IC50 (commonly the concentration that inhibits the measured activity by half) in [3] (setting [13]) was determined as 4.97 ± 1.2 µM; in [4] (setting [13]), 21.4 ± 1.2 µM; in [8] (setting [13]) it was 6.78 ± 1.3 µM. The “SI (HCC70)” value in assay [3] is recorded as 4.2. In addition, the “SI (MCF7)” value in assay [4] turned out to be 1.0. Moreover, in assay [5], the “MIC K. pneumoniae” value was determined as 23.78 ± 0.15 µM (≈ 11.2 µg/mL). The “MIC P. aeruginosa” value in assay [6] was over 50 µM. The “MIC A. baumannii” value in assay [7] came out at 55.7 ± 0.85 µM (≈ 26.2 µg/mL). For the same molecule, in [8], the “SI (MDA‐MB231)” value is reported as 3.1. In addition, the “MIC E. coli” value in assay [9] stood at 49.1 ± 3.42 µM (≈ 23.1 µg/mL).
On to rhizochalinin C [Compound 3b], for which the results for the IC50 in assay [3] (setting [13]), in assay [4] (setting [13]) and in assay [8] (setting [13]) were 6.43 ± 1.1 µM, 26.4 ± 1.2 µM and 6.78 ± 1.2 µM, respectively. The “SI (HCC70)” value in [3] was found to be 4.5. Further, the “SI (MCF7)” value in assay [4] was determined as 1.1. The “MIC S. aureus” value in assay [1] is over 50 µM. In assay [5], the “MIC K. pneumoniae” value is over 50 µM. Also, the “MIC P. aeruginosa” value in [6] was over 50 µM. Moreover, the “MIC A. baumannii” value in assay [7] was over 50 µM. In addition, the “SI (MDA‐MB231)” value in [8] was determined as 4.3. In [9], the “MIC E. coli” value was over 50 µM.
Turning to `CCn1cc(C(=O)O)c(=O)c2ccc(C)nc21` [Nalidixic acid, reference compound], in assay [10], the “Bactericidal endpoint, E. coli, in words” value is “did not achieve bactericidal endpoints”. Besides, the MIC in assay [5] worked out at 28.8 ± 1.09 µM (≈ 6.7 µg/mL); in assay [6] it was 0.17 ± 0.01 µM (≈ 0.0395 µg/mL); in assay [7] it was 1.28 ± 0.92 µM (≈ 0.297 µg/mL); in assay [9], 0.47 ± 0.22 µM (≈ 0.109 µg/mL).
As to `N.N.[Cl][Pt][Cl]` [Cisplatin, reference compound], the half-inhibitory concentration (IC50) in assay [3] (setting [13]) was determined as 2.6 ± 1.2 µM; in assay [4] (setting [13]), 4.4 ± 1.2 µM; in assay [8] (setting [13]), 18.1 ± 1.2 µM. The “SI (HCC70)” value in [3] was 4.5. The “SI (MCF7)” value in assay [4] is recorded as 2.5. Further, in assay [8], the “SI (MDA‐MB231)” value came out at 0.6.
On to “tetraperbenzoyl rhizochalinin [Compound 2c]”, for which, in assay [1], the “MIC S. aureus” value was over 50 µM. In addition, in assay [5], the “MIC K. pneumoniae” value was over 50 µM. Besides, the “MIC P. aeruginosa” value in [6] is over 50 µM. Besides, in assay [7], the “MIC A. baumannii” value was over 50 µM. The “MIC E. coli” value in [9] is over 50 µM.
Turning to oceanin [Compound 4b], the IC50 in [3] (setting [13]) came to 117 ± 1.4 µM; in [4] (setting [13]) it was 8.39 ± 1.39 µM; in [8] (setting [13]), 6.36 ± 1.4 µM. Besides, the “SI (HCC70)” value in assay [3] turned out to be 0.6. In addition, the “SI (MCF7)” value in [4] was 7.9. In addition, the “MIC S. aureus” value in assay [1] is over 50 µM. Moreover, the “MIC K. pneumoniae” value in assay [5] was over 50 µM. Besides, the “MIC P. aeruginosa” value in [6] is over 50 µM. Further, in assay [7], the “MIC A. baumannii” value was over 50 µM. Moreover, the “SI (MDA‐MB231)” value in assay [8] is 10.4. Further, the “MIC E. coli” value in assay [9] is over 50 µM.
As for “pentaperbenzoyl rhizochalinin C [Compound 3c]”, in assay [1], the “MIC S. aureus” value is over 50 µM. In addition, the “MIC K. pneumoniae” value in [5] was over 50 µM. For the same molecule, the “MIC P. aeruginosa” value in [6] was over 50 µM. Further, the “MIC A. baumannii” value in [7] was over 50 µM. Further, in assay [9], the “MIC E. coli” value was over 50 µM.
For the molecule pentaperbenzoyl oceanin [Compound 4c], the “MIC S. aureus” value in assay [1] is over 50 µM. Further, in [5], the “MIC K. pneumoniae” value was over 50 µM. Also, the “MIC P. aeruginosa” value in assay [6] is over 50 µM. In [7], the “MIC A. baumannii” value is over 50 µM. The “MIC E. coli” value in assay [9] is over 50 µM.
As to `C[C@@H](N)[C@H](O)CCCCCCCC(=O)CCCCCCCCCCCCCC[C@@H](O[C@@H]1O[C@H](CO)[C@H](O)[C@H](O)[C@H]1O)[C@@H](C)N` [Compound 2, rhizochalin], the IC50 in assay [3] (Homo sapiens, HCC70, 96 h) was determined as 1.94 ± 1.13 µM; in assay [11], 7.11 µM; in assay [4] (Homo sapiens, MCF7, 96 h), 2.43 ± 1.17 µM; in assay [12], 4.25 ± 1.28 µM; in assay [8] (Homo sapiens, MDA-MB-231, 96 h) it was 4.59 ± 1.22 µM. Moreover, the “SI (HCC70)” value in assay [3] amounted to 2.2. In addition, in [4], the “SI (MCF7)” value is 1.8. For the same molecule, the MIC in assay [1] was found to be 3.64 ± 0.47 µM (≈ 2.3 µg/mL); in [5], 8.52 ± 3.1 µM (≈ 5.39 µg/mL); in assay [6], 3.84 ± 0.82 µM (≈ 2.43 µg/mL); in [7], 6.29 ± 0.02 µM (≈ 3.98 µg/mL); in assay [9] it was 6.15 ± 0.04 µM (≈ 3.89 µg/mL). Further, the “SI (MDA‐MB231)” value in assay [8] is listed as 1.0.
